Assay results: publication PMC4651821 (Clinical & experimental metastasis, 2015)
Read-outs that look alike come from different tables or passages of the source.

What was measured:
[1] = target: T1, FAK (Homo sapiens, UniProt Q05397); assay: FAK Omnia Kinase Assay; conditions: read-out: biochemical IC50 for FAK inhibition
Summary of the method: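 GST-tagged full-length FAK phosphorylated a sulfonamido-oxine (SOX)-containing peptide substrate, read by chelation-enhanced fluorescence (Omnia). Test compound was run as an 11-point threefold serial dilution at final 0.17–10,000 nM or 0.12–7250 nM, in triplicate. IC50 was derived from the curves.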

[2] = target: T1, FAK; assay: Kinase Profiling System with ADP-Glo Kinase Assay, 192 kinases; assay type: biochemical; conditions: OXA-11 concentration of 100 nM
[3] = target: T1, FAK; assay: Cell-based kinase assay in cell lysates
[4] = target: PYK2 (Homo sapiens, UniProt Q14289); assay: Cell-based kinase assay in cell lysates
Sequence of PYK2 (Q14289 whole entry): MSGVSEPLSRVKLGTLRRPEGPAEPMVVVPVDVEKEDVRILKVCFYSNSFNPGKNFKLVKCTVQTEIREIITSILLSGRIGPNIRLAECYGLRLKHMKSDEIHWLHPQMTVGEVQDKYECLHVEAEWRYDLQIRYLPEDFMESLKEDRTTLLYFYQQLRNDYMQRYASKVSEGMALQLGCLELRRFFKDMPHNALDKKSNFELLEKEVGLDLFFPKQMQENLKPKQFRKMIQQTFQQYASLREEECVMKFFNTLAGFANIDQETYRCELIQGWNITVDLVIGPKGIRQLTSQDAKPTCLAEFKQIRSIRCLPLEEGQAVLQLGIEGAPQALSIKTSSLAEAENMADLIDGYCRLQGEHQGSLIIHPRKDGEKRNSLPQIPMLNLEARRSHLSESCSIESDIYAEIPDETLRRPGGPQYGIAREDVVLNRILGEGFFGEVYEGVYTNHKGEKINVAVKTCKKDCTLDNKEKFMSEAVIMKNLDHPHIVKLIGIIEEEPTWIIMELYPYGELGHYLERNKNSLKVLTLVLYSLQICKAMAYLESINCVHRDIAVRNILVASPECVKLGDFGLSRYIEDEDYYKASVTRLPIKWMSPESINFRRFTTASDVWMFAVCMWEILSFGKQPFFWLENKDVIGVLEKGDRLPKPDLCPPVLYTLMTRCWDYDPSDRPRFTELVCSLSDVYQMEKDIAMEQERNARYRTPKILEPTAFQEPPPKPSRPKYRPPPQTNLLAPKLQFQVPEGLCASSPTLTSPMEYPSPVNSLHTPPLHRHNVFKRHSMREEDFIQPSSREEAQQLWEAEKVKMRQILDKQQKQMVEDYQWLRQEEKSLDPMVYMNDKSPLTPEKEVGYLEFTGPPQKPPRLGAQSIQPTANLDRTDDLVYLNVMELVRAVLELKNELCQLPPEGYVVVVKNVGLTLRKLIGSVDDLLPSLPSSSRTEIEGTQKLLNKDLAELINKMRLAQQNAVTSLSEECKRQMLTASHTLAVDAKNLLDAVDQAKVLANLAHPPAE

[5] = target: Insulin receptor (Homo sapiens, UniProt P06213); assay: Cell-based kinase assay in cell lysates
[6] = target: SRC (Homo sapiens, UniProt P12931); assay: Cell-based kinase assay in cell lysates
Sequence of SRC (P12931 whole entry): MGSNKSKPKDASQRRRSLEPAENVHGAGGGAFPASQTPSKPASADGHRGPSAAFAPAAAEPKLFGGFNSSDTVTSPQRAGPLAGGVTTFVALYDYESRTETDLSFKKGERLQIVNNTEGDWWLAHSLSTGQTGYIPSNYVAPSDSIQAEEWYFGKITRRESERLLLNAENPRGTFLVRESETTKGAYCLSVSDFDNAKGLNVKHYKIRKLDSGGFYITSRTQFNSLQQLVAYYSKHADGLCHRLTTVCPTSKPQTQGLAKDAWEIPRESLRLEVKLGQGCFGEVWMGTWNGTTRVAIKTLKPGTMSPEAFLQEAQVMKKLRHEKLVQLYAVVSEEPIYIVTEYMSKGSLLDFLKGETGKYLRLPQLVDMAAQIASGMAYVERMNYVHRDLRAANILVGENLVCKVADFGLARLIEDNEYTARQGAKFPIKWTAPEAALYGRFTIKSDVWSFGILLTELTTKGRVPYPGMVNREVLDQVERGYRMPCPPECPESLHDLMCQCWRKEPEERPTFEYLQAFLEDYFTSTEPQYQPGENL

[7] = target: FAK (Mus musculus, UniProt P34152); assay: Cellular mechanistic FAK inhibition, 4T1 cell lysates; assay type: cell-based; conditions: read-out: OXA-11 IC50 (nM) for FAK, 4T1 mammary carcinoma cells
Sequence of FAK (Mus musculus, UniProt P34152) (P34152 whole entry): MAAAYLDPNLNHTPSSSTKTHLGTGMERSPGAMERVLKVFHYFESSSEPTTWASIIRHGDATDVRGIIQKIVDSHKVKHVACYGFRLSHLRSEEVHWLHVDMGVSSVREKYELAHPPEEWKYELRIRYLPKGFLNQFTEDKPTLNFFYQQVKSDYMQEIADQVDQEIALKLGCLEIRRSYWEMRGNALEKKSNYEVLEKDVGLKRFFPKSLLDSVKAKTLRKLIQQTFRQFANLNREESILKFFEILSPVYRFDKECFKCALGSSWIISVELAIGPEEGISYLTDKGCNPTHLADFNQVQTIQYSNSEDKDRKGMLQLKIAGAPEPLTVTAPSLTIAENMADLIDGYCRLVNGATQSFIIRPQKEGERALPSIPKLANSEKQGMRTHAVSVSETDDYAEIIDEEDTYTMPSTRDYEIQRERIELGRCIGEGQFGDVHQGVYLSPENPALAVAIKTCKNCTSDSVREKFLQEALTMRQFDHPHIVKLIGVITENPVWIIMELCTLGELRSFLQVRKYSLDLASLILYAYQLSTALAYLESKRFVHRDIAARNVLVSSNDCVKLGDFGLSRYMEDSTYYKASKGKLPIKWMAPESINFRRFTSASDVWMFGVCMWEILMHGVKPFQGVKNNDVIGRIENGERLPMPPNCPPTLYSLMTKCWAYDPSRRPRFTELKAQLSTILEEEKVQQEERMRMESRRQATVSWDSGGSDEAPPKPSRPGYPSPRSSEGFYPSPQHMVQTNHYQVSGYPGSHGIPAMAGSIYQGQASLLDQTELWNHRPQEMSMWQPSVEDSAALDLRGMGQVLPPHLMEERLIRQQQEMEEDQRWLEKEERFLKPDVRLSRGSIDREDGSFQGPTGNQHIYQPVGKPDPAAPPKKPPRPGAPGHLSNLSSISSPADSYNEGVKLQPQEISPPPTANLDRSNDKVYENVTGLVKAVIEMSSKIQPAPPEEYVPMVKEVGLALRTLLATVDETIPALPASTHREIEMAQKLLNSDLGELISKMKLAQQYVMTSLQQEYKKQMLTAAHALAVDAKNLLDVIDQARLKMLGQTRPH

[8] = target: FAK (Rattus norvegicus, UniProt O35346); assay: Cellular mechanistic FAK inhibition, RMC cell lysates; assay type: cell-based; conditions: read-out: OXA-11 IC50 (nM) for FAK, RMC kidney mesangial cells
[9] = target: T1, FAK; assay: Cellular mechanistic FAK inhibition, MDA-MB-361 cell lysates; assay type: cell-based; conditions: read-out: OXA-11 IC50 (nM) for FAK, MDA-MB-361 breast adenocarcinoma metastasis cells
[10] = test system: FAK; assay: Cellular mechanistic FAK inhibition, MDCK cell lysates; assay type: cell-based; conditions: read-out: OXA-11 IC50 (nM) for FAK, Dog, MDCK kidney epithelial cells
[11] = test system: FAK; assay: Cellular mechanistic FAK inhibition, CMMT cell lysates; assay type: cell-based; conditions: read-out: OXA-11 IC50 (nM) for FAK, Monkey, CMMT mammary gland epithelial cells
[12] = target: T2, pFAK [Y397] (Homo sapiens, UniProt Q05397); assay: pFAK [Y397] sandwich ELISA in IGROV1 cells; assay type: cell-based; conditions: read-out: IC50 of pFAK [Y397] inhibition; IGROV1 ovarian cancer cells in vitro
T2 sequence (Q05397 whole entry): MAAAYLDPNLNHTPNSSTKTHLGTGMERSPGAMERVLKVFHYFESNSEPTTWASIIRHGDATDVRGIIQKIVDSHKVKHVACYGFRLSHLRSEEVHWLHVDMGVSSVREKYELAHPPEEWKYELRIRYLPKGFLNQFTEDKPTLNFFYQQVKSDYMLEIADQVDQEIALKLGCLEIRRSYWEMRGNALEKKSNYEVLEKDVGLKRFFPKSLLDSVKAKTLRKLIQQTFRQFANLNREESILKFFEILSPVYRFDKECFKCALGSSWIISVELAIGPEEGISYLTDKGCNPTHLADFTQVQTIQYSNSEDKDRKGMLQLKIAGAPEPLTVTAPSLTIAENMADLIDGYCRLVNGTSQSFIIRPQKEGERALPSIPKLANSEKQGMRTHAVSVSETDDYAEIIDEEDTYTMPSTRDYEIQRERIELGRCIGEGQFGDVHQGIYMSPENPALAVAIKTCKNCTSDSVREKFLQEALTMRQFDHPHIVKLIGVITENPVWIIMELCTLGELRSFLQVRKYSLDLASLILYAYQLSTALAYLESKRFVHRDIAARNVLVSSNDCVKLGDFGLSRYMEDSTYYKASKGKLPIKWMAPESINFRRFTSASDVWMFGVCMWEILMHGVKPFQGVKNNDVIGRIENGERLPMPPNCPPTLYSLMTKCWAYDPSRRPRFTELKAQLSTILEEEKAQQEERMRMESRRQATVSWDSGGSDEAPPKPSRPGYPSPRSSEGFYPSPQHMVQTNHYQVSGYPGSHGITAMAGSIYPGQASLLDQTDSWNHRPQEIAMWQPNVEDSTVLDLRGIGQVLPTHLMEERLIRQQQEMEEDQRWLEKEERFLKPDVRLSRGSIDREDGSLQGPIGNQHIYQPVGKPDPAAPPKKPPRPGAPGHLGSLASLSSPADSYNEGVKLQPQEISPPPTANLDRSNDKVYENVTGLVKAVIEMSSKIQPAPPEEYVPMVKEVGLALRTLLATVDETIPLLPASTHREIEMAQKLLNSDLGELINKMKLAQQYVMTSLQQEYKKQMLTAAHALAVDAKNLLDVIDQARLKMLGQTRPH

[13] = test system: TOV21G cells; assay: Apoptosis, caspase 3/7 activity; assay type: cell-based, human; conditions: read-out: EC50 promotion of apoptosis, 3-D culture
[14] = test system: IGROV1 cells; assay: Apoptosis, caspase 3/7 activity; assay type: cell-based, human; conditions: read-out: EC50 promotion of apoptosis, 3-D culture
[15] = test system: TOV21G tumors; assay: Tumor growth inhibition, TOV21G xenografts in nude mice; assay type: in vivo, mouse
Summary of the method: (§1)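 TOV21G or MDA-MB-361 cells were implanted subcutaneously in athymic nude mice and grown to a standardized size (n = 8 per group). Test compound was given daily by gavage at 20–120 mg/kg for 3 weeks. Tumor size was measured and body weight recorded during treatment.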

[16] = target: T2, pFAK [Y397]; assay: PK/PD of pFAK [Y397] inhibition in xenograft tumors; assay type: in vivo, mouse
Summary of the method: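 TOV21G cells were implanted subcutaneously in athymic nude mice and grown to a standardized size. Mice got a single gavage dose of test compound (40–120 mg/kg in 20 % Trappsol) or vehicle. From 2 to 24 h later, tumor pFAK [Y397] was measured by ELISA alongside plasma drug levels. Time points were 4, 8 and 24 h after 80 or 120 mg/kg.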

[17] = test system: MDA-MB-361 breast tumors; assay: Tumor growth inhibition, MDA-MB-361 xenografts in mice; assay type: in vivo, mouse
Summary of the method: as §1

[18] = Tolerability in xenograft-bearing athymic nude mice; assay type: in vivo, mouse; conditions: 20–120 mg/kg daily for 3 weeks
Summary of the method: as §1

[19] = Tolerability / maximum tolerated dose in RIP-Tag2 mice; assay type: in vivo
[20] = target: T3, pFAK [Y397] (Mus musculus, UniProt P34152); assay: pFAK [Y397] ELISA in RIP-Tag2 tumors; assay type: in vivo; conditions: 4 h after a single 40-mg/kg dose
T3 sequence (P34152 whole entry, the tested form may be a part): as the sequence (P34152 whole entry) above
Summary of the method: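 14-week-old RIP-Tag2 mice received no treatment, one 40 mg/kg dose of test compound, or 20 % Trappsol, 4 or 8 h before sampling. Mice were perfused with PBS, and tumors were removed and frozen. Total FAK and pFAK [Y397] were measured by ELISA, with pancreas of RIP-Tag2-negative littermates as control; n = 4–12 per group.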

[21] = target: T3, pFAK [Y397]; assay: pFAK [Y397] immunohistochemistry in RIP-Tag2 liver and tumors; assay type: in vivo; conditions: 2 h after one 20-mg/kg dose
[22] = target: pFAK [Y861] (Mus musculus, UniProt P34152); assay: pFAK [Y861] immunohistochemistry in RIP-Tag2 liver and tumors; assay type: in vivo; conditions: for reduction of pFAK [Y861] staining in liver sinusoids: RIP-Tag2 mice
Sequence of pFAK [Y861] (P34152 whole entry, the tested form may be a part): as the sequence (P34152 whole entry) above
Summary of the method: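 RIP-Tag2 mice got one 20 mg/kg dose of test compound or 20 % Trappsol. pFAK [Y861] immunofluorescence was examined in liver sinusoids and tumors at 6 time points from 1 to 24 h (n = 4 mice per time point). Tissues were perfusion-fixed with 1 % PFA and frozen sections were stained; the time course gave a tissue half-life of inhibition.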

[23] = test system: liver metastases of pancreatic neuroendocrine tumors; assay: Liver metastasis in RIP-Tag2 mice; assay type: in vivo, mouse
Summary of the method: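 RIP-Tag2 transgenic mice (C57BL/6 background) were treated for 3 weeks from age 14 weeks with vehicle (20 % Trappsol daily), test compound 20 mg/kg daily, anti-VEGFR-2 antibody DC101 1 mg ip twice weekly, or both. At 17 weeks, visible liver metastases were scored at autopsy. Micrometastases (≥2 adjacent SV40 T-antigen-positive cells) were counted and sized in two 80-μm liver sections per mouse; n = 19–24 per group.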

[24] = test system: RSK1/2
[25] = target: Aurora kinase A (Homo sapiens, UniProt O14965)
[26] = target: Aurora kinase B (Homo sapiens, UniProt Q96GD4)
[27] = target: KDR (Homo sapiens, UniProt P35968)
Sequence of KDR (P35968 20-1356): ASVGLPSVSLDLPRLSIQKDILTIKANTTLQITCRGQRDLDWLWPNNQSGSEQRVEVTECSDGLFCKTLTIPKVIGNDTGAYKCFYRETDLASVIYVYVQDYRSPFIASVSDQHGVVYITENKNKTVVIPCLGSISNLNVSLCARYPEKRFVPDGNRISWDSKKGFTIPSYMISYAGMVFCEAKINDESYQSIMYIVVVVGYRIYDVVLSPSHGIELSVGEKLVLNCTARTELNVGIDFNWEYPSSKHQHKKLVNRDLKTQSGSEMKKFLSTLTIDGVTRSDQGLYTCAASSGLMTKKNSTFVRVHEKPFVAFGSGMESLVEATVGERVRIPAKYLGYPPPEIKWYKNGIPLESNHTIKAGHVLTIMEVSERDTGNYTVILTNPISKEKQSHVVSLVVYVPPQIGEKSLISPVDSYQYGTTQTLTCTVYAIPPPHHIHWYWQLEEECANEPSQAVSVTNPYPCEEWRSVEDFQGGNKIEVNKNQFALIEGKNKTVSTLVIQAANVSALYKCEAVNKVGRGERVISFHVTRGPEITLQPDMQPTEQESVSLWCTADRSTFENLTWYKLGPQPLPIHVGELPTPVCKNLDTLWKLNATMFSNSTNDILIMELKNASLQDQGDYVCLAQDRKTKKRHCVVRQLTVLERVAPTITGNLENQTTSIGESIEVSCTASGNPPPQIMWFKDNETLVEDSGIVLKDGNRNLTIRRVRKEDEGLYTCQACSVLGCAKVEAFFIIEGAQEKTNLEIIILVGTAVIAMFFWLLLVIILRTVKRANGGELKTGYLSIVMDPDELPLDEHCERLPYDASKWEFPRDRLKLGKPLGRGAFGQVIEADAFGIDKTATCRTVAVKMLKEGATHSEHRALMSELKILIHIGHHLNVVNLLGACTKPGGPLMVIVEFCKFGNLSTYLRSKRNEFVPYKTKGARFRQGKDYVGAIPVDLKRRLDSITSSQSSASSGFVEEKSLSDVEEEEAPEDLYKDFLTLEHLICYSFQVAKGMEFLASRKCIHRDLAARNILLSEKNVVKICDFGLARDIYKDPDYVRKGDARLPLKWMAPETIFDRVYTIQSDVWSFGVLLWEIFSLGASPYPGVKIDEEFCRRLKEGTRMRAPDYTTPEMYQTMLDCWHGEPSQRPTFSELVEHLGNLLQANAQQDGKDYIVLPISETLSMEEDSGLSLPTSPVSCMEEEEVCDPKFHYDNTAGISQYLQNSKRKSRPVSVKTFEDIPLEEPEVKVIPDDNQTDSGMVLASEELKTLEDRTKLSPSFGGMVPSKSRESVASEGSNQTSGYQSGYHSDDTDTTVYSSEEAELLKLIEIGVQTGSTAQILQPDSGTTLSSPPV

[28] = test system: TOV21G cells; conditions: read-out: EC50 inhibition of proliferation, 3-D culture, 7 days
[29] = test system: IGROV1 cells; conditions: read-out: EC50 inhibition of proliferation, 3-D culture, 7 days
[30] = test system: eight human tumor cell lines; conditions: read-out: EC50 inhibition of proliferation in 3-D culture
[31] = test system: TOV21G tumors; assay: OXA-11 with cisplatin in TOV21G tumors in nude mice; assay type: in vivo; conditions: cisplatin given alone, 5 mg/kg
[32] = cellular mechanistic IC50, TOV21G cells
[33] = TOV21G xenografts, 120 mg/kg daily

T1 sequence (Q05397 whole entry): as the sequence (Q05397 whole entry) above

## CCOP(=O)(Cc1ccc(Nc2ncc(C(F)(F)F)c(Nc3ccc([C@H]4CC[C@H](N5CCN(C)CC5)CC4)c4c3C(=O)N(C)C4)n2)c(OC)c1)OCC [OXA-11, diethyl (3-methoxy-4-{ [4-({2-methyl-7-[trans-4-(4-methylpiperazin-1-yl)cyclo-hexyl]-3-oxo-2,3-dihydro-1H-isoindol-4-yl}amino)-5-(tri-fluoromethyl)pyrimidin-2-yl]amino}benzyl) phosphonate]
[1]
  IC50: 1.2 pM
[2]
  inhibition of kinase in biochemical specificity screening: more than 50%
[3]
  Fold selectivity for FAK (FAK): 1×
[4]; cell lysates
  Fold selectivity for FAK over PYK2: 8×
[4]; [32]
  selectivity for FAK over PYK2: eightfold
[4]; read-out: OXA-11 IC50 (nM), PYK2, cellular mechanistic, cell lysates
  IC50: 80 nM
[5]; cell lysates
  Fold selectivity for FAK over Insulin receptor: >1000×
[5]; [32]
  selectivity for FAK over insulin receptor (IR, INSR): > 1000 fold
[5]; read-out: OXA-11 IC50 (nM), Insulin receptor, cellular mechanistic, cell lysates
  IC50: > 10000 nM
[6]; cell lysates
  Fold selectivity for FAK over SRC: >1000×
[6]; [32]
  selectivity for FAK over SRC: > 1000 fold
[6]; read-out: OXA-11 IC50 (nM), SRC, cellular mechanistic, cell lysates
  IC50: > 10000 nM
[7]
  IC50: 8 nM
[8]
  IC50: 18 nM
[9]
  IC50: 20 nM
[10]
  IC50: 32 nM
[11]
  IC50: 84 nM
[12]
  IC50: 0.8 nM
[13]
  EC50: 31 nM
[14]
  EC50: 0.5 nM
[15]; [33]
  inhibition of tumor growth: 77%
[15]; nude mice, 20–120 mg/kg daily for 3 weeks
  reduction in size of TOV21G tumors: 22–67%
[16]; TOV21G tumors, single dose 80 or 120 mg/kg, plasma levels back to baseline
  reduction of pFAK [Y397] at 24 h: approximately 25%
[16]; [33]
  suppression of pFAK [Y397]: 61%
[16]; read-out: pharmacodynamic EC50 of pFAK [Y397] inhibition, total OXA-11, TOV21G tumors in mice, 4, 8 and 24 h
  EC50: 102 nM
[17]; higher daily dose (120 mg/kg)
  inhibition of MDA-MB-361 tumor growth over 3 weeks: 95%
[17]; lower daily dose (40 mg/kg)
  inhibition of MDA-MB-361 tumor growth over 3 weeks: 60%
[18]
  dose-limiting toxicity: No dose-limiting toxicity
[19]; 40 or 60 mg/kg daily for at least 3 weeks
  tolerability: well tolerated
[19]; OXA-11 given with DC101
  maximum tolerated dose: 20 mg/kg
[19]; daily
  tolerable dosing: 20 to 60 mg/kg
[20]
  pFAK [Y397] activity in RIP-Tag2 tumors: significantly reduced
[21]
  staining for pFAK [Y397] in RIP-Tag2 tumors: reduced to nearly undetectable levels
[21]; RIP-Tag2 mice
  pFAK [Y397] immunofluorescence in liver sinusoids, less than baseline: 86%
[22]; 2 h after one 20-mg/kg dose
  staining for pFAK [Y861] in RIP-Tag2 tumors: reduced to nearly undetectable levels
[22]; RIP-Tag2 liver sinusoids, single dose 20 mg/kg
  tissue half-life of OXA-11 inhibition of pFAK [Y861]: about 4 h
[22]; 1 h after single dose 20 mg/kg
  reduction of pFAK [Y861] staining in liver sinusoids: 79%
[22]; 4 h after single dose 20 mg/kg
  reduction of pFAK [Y861] staining in liver sinusoids: 57%
[22]; 6 h after single dose 20 mg/kg
  reduction of pFAK [Y861] staining in liver sinusoids: 35%
[23]; 17-week old RIP-Tag2 mice after treatment for 3 weeks
  mice with liver metastases visible at autopsy: 10%
[23]; RIP-Tag2 mice, 3 weeks treatment
  size of liver micrometastases: about the same as in the vehicle group
[24]; cell lysates
  Fold selectivity for FAK over RSK1/2: 26×
[24]; [32]
  selectivity for FAK over RSK1/2: 26 fold
[24]; read-out: OXA-11 IC50 (nM), RSK1/2, cellular mechanistic, cell lysates
  IC50: 260 nM
[25]; cell lysates
  Fold selectivity for FAK over Aurora kinase A: >1000×
[25]; [32]
  selectivity for FAK over aurora kinase A (AURKA): > 1000 fold
[25]; read-out: OXA-11 IC50 (nM), Aurora kinase A, cellular mechanistic, cell lysates
  IC50: > 10000 nM
[26]; cell lysates
  Fold selectivity for FAK over Aurora kinase B: >1000×
[26]; [32]
  selectivity for FAK over aurora kinase B (AURKB): > 1000 fold
[26]; read-out: OXA-11 IC50 (nM), Aurora kinase B, cellular mechanistic, cell lysates
  IC50: > 10000 nM
[27]; cell lysates
  Fold selectivity for FAK over KDR: >1000×
[27]; [32]
  selectivity for FAK over KDR (VEGFR-2, FLK1): > 1000 fold
[27]; read-out: OXA-11 IC50 (nM), KDR, cellular mechanistic, cell lysates
  IC50: > 10000 nM
[28]
  EC50: 9 nM
[29]
  EC50: 0.3 nM
[30]; TOV21G, OVCAR3, OVCAR5 and IGROV1 cells (high baseline pFAK [Y397])
  EC50: 0.3 to 14.5 nM
[30]; four other cell lines with lower baseline pFAK [Y397]
  EC50: > 100 nM

## N.N.[Cl][Pt][Cl] [cisplatin]
[31]
  effect on pFAK [Y397] in TOV21G-cell tumors: increased pFAK [Y397]
